Measured values collected from several papers.
Cell line: HCT-116
Observed: cell growth or viability

CC[C@@]1(OC(=O)[C@@H](N)CCCCN)C(=O)OCc2c1cc1n(c2=O)Cc2cc3cc4c(cc3nc2-1)OCO4  IC50 (MTT): 28 nM
COc1ccc2c(c1)[nH]c1c(C)nccc12  IC50 (MTT; 72 h): 25100 nM
N.N.[Cl][Pt][Cl]  IC50 (48 h): 16300 nM
CC[C@@]1(OC(=O)[C@@H](N)CCSC)C(=O)OCc2c1cc1n(c2=O)Cc2cc3cc4c(cc3nc2-1)OCO4  IC50 (MTT): 56 nM
CC1=C(O)C(=O)C=C2C1=CC=C1[C@@]2(C)CC[C@@]2(C)[C@@H]3C[C@](C)(C(=O)OCCCn4cc(C=O)c5ccccc54)CC[C@]3(C)CC[C@]12C  IC50 (MTT; 48 h): 570 nM
CSC(=NNC(=O)c1ccc(O)cc1)SC  IC50 (MTT; 5 days): > 100000 nM
N.N.[Cl][Pt][Cl]  IC50 (MTS; 72 h): 41700 nM
COc1ccc2[nH]cc(CCNc3nccc(Nc4cccc5c4ccn5C)n3)c2c1  IC50 (fluorescence; 72 h): 9.2 nM
O=c1ccc2cc3ccoc3cc2o1  IC50 (WST-1; 48 h): 26100 nM
CC[C@@]1(OC(=O)[C@@H](N)C(C)C)C(=O)OCc2c1cc1n(c2=O)Cc2cc3cc4c(cc3nc2-1)OCO4  IC50 (MTT): 46 nM
CSC(=NNC(=O)c1ccc(Cl)c(Cl)c1)SC  IC50 (MTT; 5 days): 28000 nM
CCC1(OC(=O)C(C)c2ccc3cc(OC)ccc3c2)C(=O)OCc2c1cc1n(c2=O)Cc2cc3cc4c(cc3nc2-1)OCO4 (stereo not shown)  IC50 (MTT): 2340 nM
CN[C@@H]1C[C@H]2O[C@@](C)([C@@H]1OC)n1c3ccccc3c3c4c(c5c6ccccc6n2c5c31)C(=O)NC4  IC50 (MTT): 15 nM
CC[C@@]1(O)C(=O)OCc2c1cc1n(c2=O)Cc2cc3cc4c(cc3nc2-1)OCO4  IC50 (MTT; 72 h): 14 nM
COc1cc2c3c(n(CCCN4CCOCC4)c(=O)c2cc1OC)-c1cc2c(cc1C3=O)OCO2  IC50 (72 h): 0.618 µg/mL
CC[C@@]1(OC(=O)Cc2c(C)n(C(=O)c3ccc(Cl)cc3)c3ccc(OC)cc23)C(=O)OCc2c1cc1n(c2=O)Cc2cc3cc4c(cc3nc2-1)OCO4  IC50 (MTT): 46 nM
CC1=C(O)C(=O)C=C2C1=CC=C1[C@@]2(C)CC[C@@]2(C)[C@@H]3C[C@](C)(C(=O)O)CC[C@]3(C)CC[C@]12C  IC50 (MTT; 48 h): 430 nM
O=c1ccc2ccc3occc3c2o1  IC50 (WST-1; 48 h): 8700 nM
N.N.[Cl][Pt][Cl]  IC50 (SRB): 5300 nM
